Source: ChEMBL document CHEMBL1667754, “Synthesis and biological activity of pyrazolothienotetrahydroisoquinoline and [1,2,4]triazolo[3,4-a]thienotetrahydroisoquinoline derivatives” (2011)

Tests used:
Escherichia coli = assay: Antibacterial activity against Escherichia coli at 50 uL/well by well diffusion assay; type: functional
Summary of the method: (§1)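 Bauer-type diffusion assay. Test compounds were at 2% in DMSO. The read-out was the diameter (mm) of the inhibition zone, with chloramphenicol as the reference agent.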

Micrococcus luteus = assay: Antibacterial activity against Micrococcus luteus at 50 uL/well by well diffusion assay; type: functional; summary of the method: as §1
Trichophyton rubrum = assay: Antifungal activity against Trichophyton rubrum at 50 uL/well by well diffusion assay; type: functional
Summary of the method: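 Agar discs (10 mm) carrying spores and hyphae were shaken in sterile distilled water. 1 mL of the spore suspension was plated and mixed with 15 mL molten SDA, then left to set. Compounds were at 2% in DMSO, applied per Bauer's diffusion method. The read-out was the inhibition zone (mm).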

Aspergillus niger = assay: Antifungal activity against Aspergillus niger at 2% by disc diffusion assay
Fusarium oxysporum = assay: Antifungal activity against Fusarium oxysporum at 2% by disc diffusion assay
Aspergillus flavus = assay: Antifungal activity against Aspergillus flavus at 2% by disc diffusion assay
Geotrichum candidum = assay: Antifungal activity against Geotrichum candidum at 2% by disc diffusion assay
Candida albicans = assay: Antifungal activity against Candida albicans at 200 ug/disc by disc diffusion assay
[1] = system: Scopulariopsis brevicaulis; assay: Antifungal activity against Scopulariopsis brevicaulis at 2% by disc diffusion assay
Bacillus cereus = assay: Antibacterial activity against Bacillus cereus at 200 ug/disc by disc diffusion assay
Serratia marcescens = assay: Antibacterial activity against Serratia marcescens at 200 ug/disc by disc diffusion assay
Staphylococcus aureus = assay: Antibacterial activity against Staphylococcus aureus at 200 ug/disc by disc diffusion assay
Pseudomonas aeruginosa = assay: Antibacterial activity against Pseudomonas aeruginosa at 200 ug/disc by disc diffusion assay

SMILES | diameter of the inhibition zone (DIZ) (Escherichia coli) | diameter of the inhibition zone (DIZ) (Micrococcus luteus) | diameter of the inhibition zone (DIZ) (Trichophyton rubrum) | diameter of the inhibition zone (DIZ) (Aspergillus niger) | diameter of the inhibition zone (DIZ) (Fusarium oxysporum) | diameter of the inhibition zone (DIZ) (Aspergillus flavus) | diameter of the inhibition zone (DIZ) (Geotrichum candidum) | diameter of the inhibition zone (DIZ) (Candida albicans) | diameter of the inhibition zone (DIZ) [1] | diameter of the inhibition zone (DIZ) (Bacillus cereus) | diameter of the inhibition zone (DIZ) (Serratia marcescens) | diameter of the inhibition zone (DIZ) (Staphylococcus aureus) | diameter of the inhibition zone (DIZ) (Pseudomonas aeruginosa)
N#CCSc1c(C#N)c2c(c3nncn13)CCCC2 | 8 mm | 11 mm | 0 mm | 0 mm | 0 mm | 0 mm | 0 mm | 0 mm | 0 mm | 12 mm | 12 mm | 10 mm | 0 mm
CCOC(=O)CSc1c(C#N)c2c(c3nncn13)CCCC2 | 0 mm | 10 mm | 0 mm | 0 mm | 0 mm | 0 mm | 0 mm | 0 mm | 0 mm | 11 mm | 0 mm | 0 mm | 0 mm
N#Cc1c2c(c3nncn3c1SCC(=O)c1ccccc1)CCCC2 | 10 mm | 14 mm | 0 mm | 16 mm | 11 mm | 20 mm | 8 mm | 11 mm | 10 mm | 14 mm | 0 mm | 0 mm | 0 mm
N#Cc1c2c(c3nncn3c1SCC(N)=O)CCCC2 | 12 mm | 0 mm | 0 mm | 0 mm | 0 mm | 0 mm | 0 mm | 0 mm | 0 mm | 13 mm | 0 mm | 8 mm | 0 mm
Cc1cc(C)n(-c2nc(SCC#N)c(C#N)c3c2CCCC3)n1 | 0 mm | 0 mm | 0 mm | 8 mm | 8 mm | 0 mm | 10 mm | 12 mm | 0 mm | 8 mm | 10 mm | 8 mm | 0 mm
CCOC(=O)CSc1nc(-n2nc(C)cc2C)c2c(c1C#N)CCCC2 | 10 mm | 0 mm | 0 mm | 0 mm | 0 mm | 0 mm | 10 mm | 0 mm | 0 mm | 0 mm | 10 mm | 7 mm | 0 mm
